16 molecules from PubChem BioAssay can be followed below.

A short description of assay [1]: Her2 expression decrease, cell viability multiplex – SKBR3 breast tumor cells, AlphaScreen, ATP viability, primary screen (AID 461;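 active = Her2 level under about 52% in both replicate screens, with viability over 70% of control, limit read from the data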;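 as to Her2 level: lower value means less Her2 protein in the cells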;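 as to viability: percent of carrier control wells set as 100% viability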). The settings on record: SKBR3 Her2 protein level, 18-24 h, measured here: SKBR3 viability, ATP luminescence, at 10 µM. On the technique in general: Alpha assays give light when donor and acceptor beads are brought close together.
Assay [2] has as its target Receptor tyrosine-protein kinase erbB-2 (Homo sapiens) (UniProt P04626). The assay is described as above. To be noted: 18-24 h, at 10 µM, stronger effect = lower value.
Assay [3] in a line: reduced viability of SK-BR-3 breast cancer cells – cell-based, 24 h, human, pilot screen (AID 572;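 active = viability at or below 10% of carrier control in both of two separate runs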;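 also: compound exposure lasted between 18 and 24 h rather than exactly 24 h; 100% = carrier-treated control wells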). The settings on record: SK-BR-3 viability, CellTiter-Glo luminescence, at 10 µM, stronger effect = lower value.
Assay [4] in a line: HUVEC growth inhibition – cell-based, human, primary screen (AID 575).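 Also: 100% = median of untreated cell wells with 0.1% DMSO on each plate.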 To be noted: HUVEC proliferation, CellTiter-Glo luminescence, 72 h; at 10 µM; stronger effect = lower value. In outline: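 System – primary HUVEC, no more than 12 passages · Medium – Low-serum (2% FBS) EBM, supplemented · Times – 72 h exposure, 37 °C, 5% CO2, 30 min RT equilibration · Measured by – luminescent ATP assay · Read-out – % viability relative to median vehicle-well signal on each plate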
(In ATP-based viability assays light output follows the ATP content of the culture.)

Assay [5] can be described thus: H69AR cell proliferation blockers – human, duplicate replicates, primary screen (AID 580;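 active = viability at or under a set limit in both replicates, limit being median viability minus 3 SD, cut at about 48% in these data, passing the limit was not always enough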;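 also: 100% = mean luminescence of untreated wells and 0% = no signal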). The settings on record: H69AR lung tumor cells viability, ATP luminescence, 72 h; at 10 µM; stronger effect = lower value.
Assay [6] is described as follows: MRP1 drug-resistance reversers in H69AR cells – cell-based, doxorubicin co-treatment, pilot screen (AID 601;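 active = viability loss from added drug above about 55%, and viability with drug at most 40%, in both replicates, limit read from the data, passing the limit was not always enough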). The settings on record: CellTiter-Glo, 72 h, at 10 µM; for differential viability (reversal): stronger effect = higher value.
Assay [7] is described as follows: yeast transport mutant growth inhibition pilot in 384-well plates, post-Golgi transport modulator project (AID 636; in the data active = inhibition above about 31%). To be noted: absorbance 615 nm, about 18 h, stronger effect = higher value.
Assay [8] can be described thus: growth suppression of yeast trafficking mutant, preliminary HTS, modulators of trafficking downstream of Golgi apparatus project, 1536-format plate, OD 615 nm (AID 637; in the data active = inhibition above about 30%). The settings on record: yeast transport mutant growth, absorbance 615 nm, 18 h; stronger effect = higher value.
The mark [9] stands for this setting: H69AR cells + 2 uM doxorubicin, measured here: viability with 2 uM doxorubicin, stronger effect = lower value.
Setting [10] is: H69AR cells, compound alone cytotoxicity.

Activity calls are given as the source filed them.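 The calls were made as follows, unless noted: active = viability at or below 30% in both replicate assays; inconclusive = viability at or below 30% in just one of the two assays; inactive = the rest.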

Receptor tyrosine-protein kinase erbB-2 (Homo sapiens), sequence (P04626 whole entry, looked up): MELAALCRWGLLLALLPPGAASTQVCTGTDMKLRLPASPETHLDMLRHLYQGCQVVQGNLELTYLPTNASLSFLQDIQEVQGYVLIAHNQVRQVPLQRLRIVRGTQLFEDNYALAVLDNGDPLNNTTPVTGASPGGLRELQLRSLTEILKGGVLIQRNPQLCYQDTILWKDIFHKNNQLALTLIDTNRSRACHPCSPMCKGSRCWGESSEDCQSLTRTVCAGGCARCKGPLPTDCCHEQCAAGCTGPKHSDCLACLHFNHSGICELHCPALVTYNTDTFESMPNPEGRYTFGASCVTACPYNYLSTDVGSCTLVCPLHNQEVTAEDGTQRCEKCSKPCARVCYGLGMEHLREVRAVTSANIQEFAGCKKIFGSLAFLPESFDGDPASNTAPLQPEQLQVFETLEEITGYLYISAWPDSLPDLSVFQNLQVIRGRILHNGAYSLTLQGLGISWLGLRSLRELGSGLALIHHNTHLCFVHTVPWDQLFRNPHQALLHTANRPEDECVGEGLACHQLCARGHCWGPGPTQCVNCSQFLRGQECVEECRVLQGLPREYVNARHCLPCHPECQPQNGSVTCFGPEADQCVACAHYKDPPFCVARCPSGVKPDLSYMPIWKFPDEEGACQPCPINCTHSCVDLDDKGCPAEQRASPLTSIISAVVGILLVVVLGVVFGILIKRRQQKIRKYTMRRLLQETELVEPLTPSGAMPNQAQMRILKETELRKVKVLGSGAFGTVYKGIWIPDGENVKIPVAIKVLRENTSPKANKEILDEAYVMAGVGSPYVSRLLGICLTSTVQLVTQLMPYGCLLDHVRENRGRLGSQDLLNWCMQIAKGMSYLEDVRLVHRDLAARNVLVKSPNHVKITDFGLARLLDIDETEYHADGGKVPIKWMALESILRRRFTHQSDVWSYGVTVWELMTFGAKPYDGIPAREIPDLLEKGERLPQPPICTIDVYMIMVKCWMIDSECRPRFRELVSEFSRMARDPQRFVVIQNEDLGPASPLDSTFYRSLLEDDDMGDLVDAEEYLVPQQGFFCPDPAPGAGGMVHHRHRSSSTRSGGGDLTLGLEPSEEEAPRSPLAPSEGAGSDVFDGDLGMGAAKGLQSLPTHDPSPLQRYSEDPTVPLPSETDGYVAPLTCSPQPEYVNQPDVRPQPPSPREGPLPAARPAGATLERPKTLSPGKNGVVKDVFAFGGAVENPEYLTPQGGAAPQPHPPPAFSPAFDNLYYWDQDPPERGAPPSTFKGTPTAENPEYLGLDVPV

As for `COc1ccc(C(=O)N(Cc2ccco2)C(C(=O)NC2CCCC2)c2ccc(O)cc2)cc1OC` (stereo not given), the viability in assay [1] is 77.5%; in assay [3] it was 77.5% (inactive); in assay [4] it was 76.8% (inactive); in assay [5], 78.8% (inactive); in assay [6] (setting [9]), 80.4%; in assay [6] (setting [10]), 78.8%. Moreover, the Her2 level in assay [2] is 85% (inactive). Also, in assay [6] (H69AR cells + 2 uM doxorubicin), the differential viability (reversal) was -1.66% (inactive). Moreover, the inhibition in assay [7] was -1.32% (inactive); in assay [8] it was -8% (inactive).

Consider `N=c1c(C(=O)NCc2ccc3c(c2)OCO3)cc2c(=O)n3ccccc3nc2n1Cc1cccnc1`, for which the viability in assay [1] is 73.5%; in assay [3], 73.5% (inactive); in assay [4], 87% (inactive); in assay [5], 78.8% (inactive); in assay [6] (setting [9]), 79.3%; in assay [6] (setting [10]), 78.8%. Moreover, the Her2 level in assay [2] is 68% (inactive). Moreover, the differential viability (reversal) in assay [6] (H69AR cells + 2 uM doxorubicin) is -0.53% (inactive). For the same molecule, the inhibition is -2.47% (inactive) in assay [7] and -2.3% (inactive) in assay [8].

Take `CN1C(=S)SC(C)(NO)C1(C)C` (stereo not given): the viability is 90% in assay [1]; 90% (inactive) in assay [3]; 97% (inactive) in assay [4]; 104% (inactive) in assay [5]; 98.4% in assay [6] (setting [9]); 104% in assay [6] (setting [10]). Further, the Her2 level in assay [2] was 95.5% (inactive). In assay [6] (H69AR cells + 2 uM doxorubicin), the differential viability (reversal) was 5.95% (inactive). Also, the inhibition is -0.27% (inactive) in assay [7] and -9.52% (inactive) in assay [8].

On to `Cc1ccc(S(=O)(=O)N2CCOCC(=O)NCCOCCNC(=O)COCC2)cc1`, for which the viability in assay [1] is 93.5%; in assay [3], 93.5% (inactive); in assay [4], 95.4% (inactive); in assay [5], 106% (inactive); in assay [6] (setting [9]) it was 96.9%; in assay [6] (setting [10]), 106%. The Her2 level in assay [2] is 102% (inactive). Also, in assay [6] (H69AR cells + 2 uM doxorubicin), the differential viability (reversal) is 8.95% (inactive). The inhibition in assay [7] is -4.13% (inactive); in assay [8], -4.26% (inactive).

Turning to `COCCCNC(=O)c1ccc2c(c1)OCO2`, the viability in assay [1] is 96.5%; in assay [3], 96.5% (inactive); in assay [4], 89.9% (inactive); in assay [5], 89.8% (inactive); in assay [6] (setting [9]) it was 91.3%; in assay [6] (setting [10]), 89.8%. In assay [2], the Her2 level was 93.5% (inactive). Moreover, the differential viability (reversal) in assay [6] (H69AR cells + 2 uM doxorubicin) was -1.48% (inactive). For the same molecule, the inhibition in assay [7] was -2.76% (inactive); in assay [8], 5.74% (inactive).

On to `COc1cccc(NC(=O)CSc2nnc(-c3cc(-c4ccccn4)nc4ccccc34)o2)c1`, for which the viability is 94.5% in assay [1]; 94.5% (inactive) in assay [3]; 81% (inactive) in assay [4]; 76.4% (inactive) in assay [5]; 79.7% in assay [6] (setting [9]); 76.4% in assay [6] (setting [10]). In addition, the Her2 level in assay [2] was 85% (inactive). Besides, the differential viability (reversal) in assay [6] (H69AR cells + 2 uM doxorubicin) was -3.28% (inactive). Moreover, the inhibition in assay [7] is -1.22% (inactive); in assay [8], -4.6% (inactive).

Consider `CCn1c(=O)cc(SCC(=O)NCC2CCCO2)c2ccccc21` (stereo not given), for which the viability in assay [1] is 89%; in assay [3], 89% (inactive); in assay [4], 88.7% (inactive); in assay [5], 87% (inactive); in assay [6] (setting [9]), 78.4%; in assay [6] (setting [10]), 87%. In assay [2], the Her2 level was 87% (inactive). Besides, the differential viability (reversal) in assay [6] (H69AR cells + 2 uM doxorubicin) is 8.63% (inactive). Further, the inhibition in assay [7] is -3.03% (inactive); in assay [8] it was -7.27% (inactive).

With `COc1ccc(-c2noc(CN3CCC(Cc4ccccc4)CC3)n2)cc1`, the viability was 94% in assay [1]; 94% (inactive) in assay [3]; 87.5% (inactive) in assay [4]; 93.5% (inactive) in assay [5]; 88.9% in assay [6] (setting [9]); 93.5% in assay [6] (setting [10]). In assay [2], the Her2 level is 112% (inactive). Moreover, in assay [6] (H69AR cells + 2 uM doxorubicin), the differential viability (reversal) was 4.6% (inactive). The inhibition in assay [7] was -4.8% (inactive); in assay [8], -3.39% (inactive).

Take `COC(=O)C(C)NC(=O)C12CC3CC(CC(C3)C1)C2` (stereo not given): the viability was 92% in assay [1]; 92% (inactive) in assay [3]; 107% (inactive) in assay [4]; 99.7% (inactive) in assay [5]; 94.8% in assay [6] (setting [9]); 99.7% in assay [6] (setting [10]). Moreover, the Her2 level in assay [2] was 123% (inactive). The differential viability (reversal) in assay [6] (H69AR cells + 2 uM doxorubicin) is 4.86% (inactive). Further, the inhibition in assay [7] is -1.54% (inactive); in assay [8], -5.33% (inactive).

Turning to `O=C(NC1CCCC1)C1CC1c1ccccc1` (stereo not given), the viability in assay [1] is 100%; in assay [3], 100% (inactive); in assay [4], 93.9% (inactive); in assay [5], 98.3% (inactive); in assay [6] (setting [9]), 101%; in assay [6] (setting [10]), 98.3%. Also, in assay [2], the Her2 level is 102% (inactive). Further, in assay [6] (H69AR cells + 2 uM doxorubicin), the differential viability (reversal) was -2.33% (inactive). For the same molecule, the inhibition in assay [7] is -6.13% (inactive); in assay [8], 1.15% (inactive).

`C/C(=N\O)C(=O)NCCCNCCCN(C)C`: the viability in assay [1] is 104%; in assay [3], 104% (inactive); in assay [4] it was 117% (inactive); in assay [5], 98.2% (inactive); in assay [6] (setting [9]), 102%; in assay [6] (setting [10]), 98.2%. The Her2 level in assay [2] is 94.5% (inactive). The differential viability (reversal) in assay [6] (H69AR cells + 2 uM doxorubicin) is -3.41% (inactive). Also, the inhibition is -6.16% (inactive) in assay [7] and 0.48% (inactive) in assay [8].

Turning to `Cc1ccc(-c2noc(CCC(=O)NCC3CCN(Cc4cccc(C)c4)CC3)n2)cc1`, the viability was 93.5% in assay [1]; 93.5% (inactive) in assay [3]; 53.9% (inactive) in assay [4]; 84.6% (inactive) in assay [5]; 95.6% in assay [6] (setting [9]); 84.6% in assay [6] (setting [10]). Also, the Her2 level in assay [2] was 82.5% (inactive). Moreover, the differential viability (reversal) in assay [6] (H69AR cells + 2 uM doxorubicin) is -11% (inactive). Moreover, the inhibition was -4.87% (inactive) in assay [7] and 1.83% (inactive) in assay [8].

Turning to `Cc1c(CCC#N)c(N2CCN(C3CCCCC3)CC2)n2c(nc3ccccc32)c1C#N`, the viability is 88% in assay [1]; 88% (inactive) in assay [3]; 74.7% (inactive) in assay [4]; 32.5% (active) in assay [5]; 22.1% in assay [6] (setting [9]); 32.5% in assay [6] (setting [10]). Besides, in assay [2], the Her2 level was 83.5% (inactive). For the same molecule, in assay [6] (H69AR cells + 2 uM doxorubicin), the differential viability (reversal) was 10.4% (inactive). For the same molecule, the values for the inhibition in assay [7] and in assay [8] were -5.48% (inactive) and -0.16% (inactive), respectively.

Turning to `Cc1ccc(N2C(=O)c3ccccc3C2Nc2cccnc2)nc1` (stereo not given), the viability is 94% in assay [1]; 94% (inactive) in assay [3]; 85.4% (inactive) in assay [4]; 83.3% (inactive) in assay [5]; 94.1% in assay [6] (setting [9]); 83.3% in assay [6] (setting [10]). The Her2 level in assay [2] was 99.5% (inactive). For the same molecule, the differential viability (reversal) in assay [6] (H69AR cells + 2 uM doxorubicin) was -10.8% (inactive). The inhibition in assay [7] is -2.18% (inactive); in assay [8], -1.33% (inactive).

For the molecule `CCOC(=O)CSC1=Nc2ccccc2C2=NC(CC(=O)NCc3ccc(OC)cc3)C(=O)N12` (stereo not given), the viability is 117% in assay [1]; 117% (inactive) in assay [3]; 83% (inactive) in assay [4]; 99.7% (inactive) in assay [5]; 97.3% in assay [6] (setting [9]); 99.7% in assay [6] (setting [10]). The Her2 level in assay [2] was 89% (inactive). Moreover, the differential viability (reversal) in assay [6] (H69AR cells + 2 uM doxorubicin) is 2.4% (inactive). Also, the figures for the inhibition in assay [7] and in assay [8] were -4.21% (inactive) and -1.27% (inactive), respectively.

`O=C1C(c2ccncc2)=C(O)c2ccccc21`: the viability in assay [1] is 100%; in assay [3], 100% (inactive); in assay [4] it was 73.6% (inactive); in assay [5], 82.2% (inactive); in assay [6] (setting [9]) it was 85.9%; in assay [6] (setting [10]), 82.2%. The Her2 level in assay [2] was 87% (inactive). Moreover, the differential viability (reversal) in assay [6] (H69AR cells + 2 uM doxorubicin) is -3.63% (inactive). The figures for the inhibition in assay [7] and in assay [8] were -1.05% (inactive) and 12.7% (inactive), respectively.

A word on the viability: it is a read-out of living cells in per cent, often relative to untreated cells. In general, inhibition refers to the change of the read-out against control, counted positive when it falls.
